This is an account of results in ChEMBL document CHEMBL1800022, “Structure-activity relationships of a series of analogues of the RFamide-related peptide 26RFa” (J Med Chem, 2011).

Assay [1] addresses T1, Pyroglutamylated RF-amide peptide receptor (Homo sapiens) (UniProt Q96P65).
T1 sequence (whole entry): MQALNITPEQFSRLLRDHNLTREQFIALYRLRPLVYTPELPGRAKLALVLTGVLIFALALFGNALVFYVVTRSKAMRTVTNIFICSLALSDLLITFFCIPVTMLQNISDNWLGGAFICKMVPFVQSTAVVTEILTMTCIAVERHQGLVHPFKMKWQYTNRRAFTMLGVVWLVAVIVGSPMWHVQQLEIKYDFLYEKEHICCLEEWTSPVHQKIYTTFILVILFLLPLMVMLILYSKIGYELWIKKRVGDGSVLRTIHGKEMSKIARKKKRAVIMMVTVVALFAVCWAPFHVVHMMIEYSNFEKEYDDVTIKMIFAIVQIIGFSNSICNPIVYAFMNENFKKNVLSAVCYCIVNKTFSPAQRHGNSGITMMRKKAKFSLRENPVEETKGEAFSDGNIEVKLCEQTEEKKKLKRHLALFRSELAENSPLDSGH
Nature of the assay: Agonist activity at DYKDDDDK-flagged human GPR103 receptor expressed in CHO-K1 cells co-expressing G-protein alpha16 assessed as stimulation of calcium mobilization at 10' -12 to 10^-5 M after 2 mins by fluorometric analysis. The format is functional, cell-based. Summed up:
(§1)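 CHO-K1 cells stably expressing Gα16 and C-terminally flag-tagged human GPR103 (Geneticin-selected), plated at 40 000 cells/well 24 h before assay. Loaded with 2 μM Fluo-4AM for 1 h, washed, then 30 min in HBSS with 2.5 mM probenecid and 5 mM HEPES. Peptides added at 10^-12 to 10^-5 M final and fluorescence read for 2 min. Triplicates; EC50 from sigmoidal variable-slope fit, at least three experiments.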

Assay [2] has as its target T2, Pyroglutamylated RF-amide peptide receptor (Homo sapiens, UniProt Q96P65).
T2 sequence (Q96P65 whole entry): T1 sequence (whole entry)
Nature of the assay: Agonist activity at DYKDDDDK-flagged human GPR103 receptor expressed in CHO-K1 cells co-expressing G-protein alpha16 assessed as stimulation of calcium mobilization after 2 mins by fluorometric analysis. The assay is classed as functional, cell-based. The method in brief: as §1

Active and inactive are the calls of the source. The rule behind the calls is not given here. Non-standard residues stand in square brackets, D forms with d. Residues, ends and D or L forms follow the SMILES beside them. *: point of attachment. Phenylacetyl(4-F) = O=C(Cc1ccc(F)cc1)*; NBn2 = c1ccc(CN(Cc2ccccc2)*)cc1; X3 = C1CCN(N(N2CCCCC2)*)CC1; hSer = N[C@@H](CCO)C(=O)O; Nle = CCCC[C@H](N)C(=O)O; 2Furoyl = O=C(c1ccco1)*; Cbz = O=C(OCc1ccccc1)*; NHBn = c1ccc(CN*)cc1

Take `N=C(N)NCCC[C@H](NC(=O)[C@H](Cc1ccccc1)NC(=O)[C@H](CO)NC(=O)[C@H](Cc1ccccc1)NC(=O)CNC(=O)CN)C(=O)N[C@@H](Cc1ccccc1)C(=O)N(Cc1ccccc1)Cc1ccccc1` (H-GGFSFRF-NBn2): the result in assay [1] was inactive.

Turning to `N=C(N)NCCC[C@H](NC(=O)[C@H](Cc1ccccc1)NC(=O)[C@H](CCO)NC(=O)[C@H](Cc1ccccc1)NC(=O)CNC(=O)CN)C(=O)N[C@@H](Cc1ccccc1)C(N)=O` (H-GGF[hSer]FRF-NH2), the EC50 in assay [2] is 374 nM.

For the compound `CC(C)C[C@H](NC(=O)[C@H](CC(N)=O)NC(=O)CNC(=O)[C@H](CC(C)C)NC(=O)[C@@H]1CCCN1C(=O)CNC(=O)[C@H](CO)NC(=O)[C@@H](N)[C@@H](C)O)C(=O)N[C@@H](C)C(=O)N[C@@H](CCC(=O)O)C(=O)N[C@@H](CCC(=O)O)C(=O)N[C@@H](CC(C)C)C(=O)N[C@@H](CC(N)=O)C(=O)NCC(=O)N[C@@H](Cc1ccc(O)cc1)C(=O)N[C@@H](CO)C(=O)N[C@@H](CCCN=C(N)N)C(=O)N[C@@H](CCCCN)C(=O)N[C@@H](CCCCN)C(=O)NCC(=O)NCC(=O)N[C@@H](Cc1ccccc1)C(=O)N[C@@H](CO)C(=O)N[C@@H](Cc1ccccc1)C(=O)N[C@@H](CCCN=C(N)N)C(=O)N[C@@H](Cc1ccccc1)C(=O)NCc1ccccc1` (H-TSGPLGNLAEELNGYSRKKGGFSFRF-NHBn), the EC50 in assay [2] turned out to be 39 nM.

As to `CC(C)C[C@H](NC(=O)[C@H](CC(N)=O)NC(=O)CNC(=O)[C@H](CC(C)C)NC(=O)[C@@H]1CCCN1C(=O)CNC(=O)[C@H](CO)NC(=O)[C@@H](N)[C@@H](C)O)C(=O)N[C@@H](C)C(=O)N[C@@H](CCC(=O)O)C(=O)N[C@@H](CCC(=O)O)C(=O)N[C@@H](CC(C)C)C(=O)N[C@@H](CC(N)=O)C(=O)NCC(=O)N[C@@H](Cc1ccc(O)cc1)C(=O)N[C@@H](CO)C(=O)N[C@@H](CCCNC(=N)N)C(=O)N[C@@H](CCCCN)C(=O)N[C@@H](CCCCN)C(=O)NCC(=O)NCC(=O)N[C@@H](Cc1ccccc1)C(=O)N[C@@H](CO)C(=O)N[C@@H](Cc1ccccc1)C(=O)N[C@@H](CCCNC(=N)N)C(=O)N[C@@H](Cc1ccccc1)C(=O)N(N1CCCCC1)N1CCCCC1` (H-TSGPLGNLAEELNGYSRKKGGFSFRF-X3), the EC50 in assay [2] stood at 282 nM.

In the case of `CCCC[C@H](NC(=O)[C@H](Cc1ccccc1)NC(=O)CNC(=O)CN)C(=O)N[C@@H](Cc1ccccc1)C(=O)N[C@@H](CCCN=C(N)N)C(=O)N[C@@H](Cc1ccccc1)C(N)=O` (H-GGF[Nle]FRF-NH2), the EC50 in assay [2] was 741 nM.

Turning to `C[C@H](N)C(=O)NCC(=O)N[C@@H](Cc1ccccc1)C(=O)N[C@@H](CO)C(=O)N[C@@H](Cc1ccccc1)C(=O)N[C@@H](CCCNC(=N)N)C(=O)N[C@@H](Cc1ccccc1)C(N)=O` (H-AGFSFRF-NH2), the EC50 in assay [2] was 3350 nM.

In the case of `C[C@H](NC(=O)[C@H](Cc1ccccc1)NC(=O)CNC(=O)CN)C(=O)N[C@@H](Cc1ccccc1)C(=O)N[C@@H](CCCNC(=N)N)C(=O)N[C@@H](Cc1ccccc1)C(N)=O` (H-GGFAFRF-NH2), the EC50 in assay [2] was found to be 1310 nM.

Consider `CC(C)C[C@H](NC(=O)[C@H](CCC(=O)O)NC(=O)[C@H](CCC(=O)O)NC(=O)[C@H](C)NC(=O)[C@H](CC(C)C)NC(=O)[C@@H](NC(=O)CNC(=O)[C@H](CC(C)C)NC(=O)[C@@H]1CCCN1C(=O)CNC(=O)[C@H](CO)NC(=O)[C@H](C)N)[C@@H](C)O)C(=O)N[C@@H](CO)C(=O)N[C@@H](CO)C(=O)N[C@@H](Cc1ccc(O)cc1)C(=O)N[C@@H](CO)C(=O)N[C@@H](CCCNC(=N)N)C(=O)N[C@@H](CCCNC(=N)N)C(=O)N[C@@H](CCCCN)C(=O)NCC(=O)NCC(=O)N[C@@H](Cc1ccccc1)C(=O)N[C@@H](CO)C(=O)N[C@@H](Cc1ccccc1)C(=O)N[C@@H](CCCNC(=N)N)C(=O)N[C@@H](Cc1ccccc1)C(N)=O` (H-ASGPLGTLAEELSSYSRRKGGFSFRF-NH2), for which the EC50 in assay [2] came out at 4.9 nM.

With `NC(=O)[C@H](Cc1ccccc1)NC(=O)[C@H](CCCN=C(N)N)NC(=O)[C@H](Cc1ccccc1)NC(=O)[C@H](CO)NC(=O)[C@H](Cc1ccccc1)NC(=O)CNC(=O)CNC(=O)Cc1ccc(F)cc1` ({Phenylacetyl(4-F)}-GGFSFRF-NH2), the EC50 in assay [2] was determined as 830 nM.

As for `N=C(N)NCCC[C@H](NC(=O)[C@H](Cc1ccccc1)NC(=O)[C@H](CO)NC(=O)[C@H](Cc1ccccc1)NC(=O)CNC(=O)CNC(=O)[C@H](CCCCN)NC(=O)[C@H](CCCCN)NC(=O)[C@H](CCCNC(=N)N)NC(=O)[C@H](CO)NC(=O)[C@H](Cc1ccc(O)cc1)NC(=O)CN)C(=O)N[C@@H](Cc1ccccc1)C(N)=O` (H-GYSRKKGGFSFRF-NH2), the half-maximal effective concentration (EC50) in assay [2] was 185 nM.

With `CC[C@@H](C)[C@H](NC(=O)[C@H](Cc1ccccc1)NC(=O)CNC(=O)CN)C(=O)N[C@@H](Cc1ccccc1)C(=O)N[C@@H](CCCN=C(N)N)C(=O)N[C@@H](Cc1ccccc1)C(N)=O`, in assay [2], the EC50 is 817 nM.

For the compound `NC(=O)[C@H](Cc1ccccc1)NC(=O)[C@H](CCCN=C(N)N)NC(=O)[C@H](Cc1ccccc1)NC(=O)[C@H](CO)NC(=O)[C@H](Cc1ccccc1)NC(=O)CNC(=O)CNC(=O)OCc1ccccc1` (Cbz-GGFSFRF-NH2), the EC50 in assay [2] was 826 nM.

Regarding `NC(=O)[C@H](Cc1ccccc1)NC(=O)[C@H](CCCN=C(N)N)NC(=O)[C@H](Cc1ccccc1)NC(=O)[C@H](CO)NC(=O)[C@H](Cc1ccccc1)NC(=O)CNC(=O)CNC(=O)c1ccco1` (2Furoyl-GGFSFRF-NH2), in assay [2], the EC50 was found to be 695 nM.

For `N=C(N)NCCC[C@H](NC(=O)[C@H](Cc1ccccc1)NC(=O)[C@H](CO)NC(=O)[C@@H](N)Cc1ccccc1)C(=O)N[C@@H](Cc1ccccc1)C(N)=O` (H-FSFRF-NH2), the result in assay [1] was inactive.

Regarding `CC(C)C[C@H](NC(=O)[C@H](CC(N)=O)NC(=O)CNC(=O)[C@H](CC(C)C)NC(=O)[C@@H]1CCCN1C(=O)CNC(=O)[C@H](CO)NC(=O)[C@@H](N)[C@@H](C)O)C(=O)N[C@@H](C)C(=O)N[C@@H](CCC(=O)O)C(=O)N[C@@H](CCC(=O)O)C(=O)N[C@@H](CC(C)C)C(=O)N[C@@H](CC(N)=O)C(=O)NCC(=O)N[C@@H](Cc1ccc(O)cc1)C(=O)N[C@@H](CO)C(=O)N[C@@H](CCCNC(=N)N)C(=O)N[C@@H](CCCCN)C(=O)N[C@@H](CCCCN)C(=O)NCC(=O)NCC(=O)N[C@@H](Cc1ccccc1)C(=O)N[C@@H](CO)C(=O)N[C@@H](Cc1ccccc1)C(=O)N[C@@H](CCCNC(=N)N)C(=O)N[C@@H](Cc1ccccc1)C(=O)N(Cc1ccccc1)Cc1ccccc1` (H-TSGPLGNLAEELNGYSRKKGGFSFRF-NBn2), the EC50 in assay [2] was determined as 166 nM.

Regarding `NCC(=O)NCC(=O)N[C@@H](Cc1ccccc1)C(=O)N[C@H](CO)C(=O)N[C@@H](Cc1ccccc1)C(=O)N[C@@H](CCCN=C(N)N)C(=O)N[C@@H](Cc1ccccc1)C(N)=O`, the EC50 in assay [2] was 4980 nM.

With `C[C@H](NC(=O)CNC(=O)CN)C(=O)N[C@@H](CO)C(=O)N[C@@H](Cc1ccccc1)C(=O)N[C@@H](CCCNC(=N)N)C(=O)N[C@@H](Cc1ccccc1)C(N)=O` (H-GGASFRF-NH2), the EC50 in assay [2] came to 1330 nM.

`C[C@H](NC(=O)[C@H](Cc1cnc[nH]1)NC(=O)[C@@H](N)CCC(=O)O)C(=O)NCC(=O)N[C@@H](CS)C(=O)N[C@@H](CCCN=C(N)N)C(=O)N[C@@H](Cc1ccccc1)C(=O)N[C@@H](CCCN=C(N)N)C(=O)N[C@@H](Cc1ccccc1)C(N)=O` (H-EHAGCRFRF-NH2): the EC50 in assay [2] was 2910 nM.

By EC50 is commonly meant the concentration giving half of the maximal effect.
